IDE cell activ = IDE (human) activation, cell-based; P14735; HEK cells, FAbeta-B cleavage, fluorescence polarization; 0% vehicle, 100% cell-free pure enzyme wells; activation, % at 5.96 µM; 0.073% of 340,000 active;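 active = activation above the mean of all tested compounds plus 3 SD, set per screening campaign, cut at about 17% in these data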
Target sequence (P14735 whole entry, looked up): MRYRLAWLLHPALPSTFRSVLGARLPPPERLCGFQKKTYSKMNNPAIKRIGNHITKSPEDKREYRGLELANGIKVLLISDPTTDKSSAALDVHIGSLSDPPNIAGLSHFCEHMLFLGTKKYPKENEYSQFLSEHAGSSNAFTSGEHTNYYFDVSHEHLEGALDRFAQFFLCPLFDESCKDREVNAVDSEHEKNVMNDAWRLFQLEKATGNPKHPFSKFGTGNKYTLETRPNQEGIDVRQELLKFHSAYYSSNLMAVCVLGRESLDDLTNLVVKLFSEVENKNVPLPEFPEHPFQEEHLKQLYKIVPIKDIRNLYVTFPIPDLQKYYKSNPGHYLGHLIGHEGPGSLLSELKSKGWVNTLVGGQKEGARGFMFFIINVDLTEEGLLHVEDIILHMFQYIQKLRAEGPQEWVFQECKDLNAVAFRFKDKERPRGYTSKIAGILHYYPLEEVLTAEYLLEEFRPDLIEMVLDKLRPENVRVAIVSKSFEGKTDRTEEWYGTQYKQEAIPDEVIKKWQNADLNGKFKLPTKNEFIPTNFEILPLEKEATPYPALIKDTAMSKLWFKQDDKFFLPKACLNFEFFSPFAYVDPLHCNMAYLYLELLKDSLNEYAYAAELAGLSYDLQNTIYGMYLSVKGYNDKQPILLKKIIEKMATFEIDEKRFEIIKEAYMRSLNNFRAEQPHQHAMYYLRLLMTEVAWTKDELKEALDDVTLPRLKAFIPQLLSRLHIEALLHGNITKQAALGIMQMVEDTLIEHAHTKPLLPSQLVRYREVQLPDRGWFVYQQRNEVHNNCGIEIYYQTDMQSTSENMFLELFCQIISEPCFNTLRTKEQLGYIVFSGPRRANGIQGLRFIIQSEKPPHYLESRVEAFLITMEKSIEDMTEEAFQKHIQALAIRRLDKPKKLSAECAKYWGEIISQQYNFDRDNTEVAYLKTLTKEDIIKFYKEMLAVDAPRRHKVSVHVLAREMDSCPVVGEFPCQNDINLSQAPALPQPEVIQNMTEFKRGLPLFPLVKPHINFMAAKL
procasp7 counter = activates human procaspase-7, counter-screen for procaspase-3 activators. AID 463210. recombinant procaspase-7, Ac-DEVD-pNA absorbance 405 nm; D23A/D198A/D206A triple mutant, cannot self-cleave; scale: DMSO 0, 5 µM enzyme 100. P55210. activation, % at 8.5 µM. 0.093% of 330,000 active;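 active = percent activation above the screen-wide mean plus 3 SD, cut at about 25% in these data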
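Test system: Procaspase-7 triple mutant (PC-7 D3A). Also added: Ac-DEVD-pNA substrate, 400 µM as added. Schedule: 1 h enzyme–compound preincubation and 2 h substrate reaction, both 25 °C. Signal: p-Nitroaniline absorbance at 405 nm, read at 0 and 120 min. Control set: low DMSO alone, high DMSO plus 5 µM PC-7.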
IDE cell inh = inhibitors of human insulin-degrading enzyme in cells; HEK cells, FAbetaB cleavage, fluorescence polarization; inhibition, % at 5.59 µM; 0.41% of 320,000 active; AID 434962;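 active = percent inhibition above the average of all tested compounds plus 3 SD, set per screening campaign, cut at about 16% in these data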;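 note: IDE supplied by intact live HEK cells; FP after avidin binding of uncleaved biotin substrate so inhibition keeps polarization high; 0% = DMSO wells and 100% = 60 µM reference IDE inhibitor Ii1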
procasp3 activ = procaspase-3 (human) activation. activation, % at 8.5 µM. 0.11% of 330,000 active. P42574. recombinant procaspase-3 D3A, Ac-DEVD-pNA absorbance 405 nm;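 active = activation above the mean of all tested compounds plus 3 SD, cut at about 21% in these data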;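 note: 0% = DMSO alone and 100% = DMSO wells spiked with extra 5 µM PC-3 D3A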
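Assay system – Procaspase-3 D3A mutant · Benchmarks – DMSO low control, extra-enzyme high control · Technique – 405 nm absorbance of p-nitroaniline, reads at 0 and 120 min · Doses – 8.5 µM nominal · Measure – % activation between DMSO and enzyme-spiked controls · Also added – Ac-DEVD-pNA chromogenic peptide substrate · Schedule – 1 h compound preincubation, 2 h substrate hydrolysis at 25 °C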
TPT1 inh = C. albicans TPT1 enzyme inhibition; AID 1962; 0.81% of 300,000 active; inhibition, % at 5 µM; recombinant caTPT1, FP RNA substrate dephosphorylation;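 active = inhibition above the mean of all tested compounds plus 3 SD, set per screening campaign, cut at about 24% in these data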;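 note: plate controls were DMSO alone for no effect and ferristatin control at 100 nM for full effect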
caTPT1 confirm = TPT1 (C. albicans) inhibition, confirmation; shares compounds with TPT1 inh; recombinant caTPT1, fluorescence polarization, RNase T1 coupled; inhibition, % at 5 µM; 74% of 2,400 active; AID 2149;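 active = inhibition above the primary screen limit, the mean inhibition of all tested compounds plus 3 SD, cut at about 25% in these data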
RNase T1 counter = blocks Aspergillus oryzae RNase T1, a TPT1 counter-screen; 83% of 2,400 active; inhibition, % at 5 µM; RNase T1 cleavage, fluorescence polarization, 1536-well; shares compounds with TPT1 inh; AID 2153;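 active = inhibition above the solvent-only control well mean plus 3 SD, limit set per screening run, cut at about 23% in these data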;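 note: plate controls were DMSO wells with enzyme for no effect and wells without RNase T1 for full effect; inhibitors block cleavage so intact labeled substrate keeps polarization high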
Active calls of the source: *; . = no result given. An excerpt weighted towards active compounds, which were near 1.2% of everything screened.

SMILES | IDE cell activ | procasp7 counter | IDE cell inh | procasp3 activ | TPT1 inh | caTPT1 confirm | RNase T1 counter
Nc1nnc(SCc2nc3scc(-c4ccccc4)c3c(=O)[nH]2)s1 | -5.5 | -6.2 | -1.2 | 7.6 | 36.2* | 40.9* | 53.9*
COc1ccc(NC(=O)CSc2nc3[nH]ncc3c(=O)n2-c2ccccc2C)cc1OC | -3.6 | -3.9 | 12.7 | -3.2 | 0.7 | . | .
COC(=O)c1ccc(-c2sc3nc(N4CCOCC4)c4c(c3c2N)CCCC4)o1 | . | -13.1 | 2.1 | -18.2 | 57.7* | 56.9* | 68.0*
CCn1c(O)c(C=Nc2ccccc2)sc1=S | . | -10.7 | 3.4 | -7.1 | 24.8* | 22.1 | 27.6*
N#Cc1ccc(/C=C/C(=O)c2ccco2)cc1 | -1.6 | 4.0 | -6.3 | -5.6 | -0.9 | . | .
COc1cc(OC)cc(C(=O)NCC(=O)Nc2ccc(OC)c(Cl)c2)c1 | -3.3 | 1.1 | 11.9 | 7.8 | 0.5 | . | .
COc1cc(/C=C2\N=C3CCCCCN3C2=O)ccc1O | -11.2 | -6.6 | 3.6 | -3.9 | 50.2* | 69.0* | 72.6*
CCc1ccc(NC(=O)C(=O)NCC2CCCN2S(=O)(=O)c2cccs2)cc1 (stereo not drawn) | -1.2 | 5.7 | 3.6 | -3.9 | -1.1 | . | .
Nc1c(C(=O)c2ccccc2)sc2nsc(SCCN3CCCC3)c12 | -24.0 | -32.3 | 6.2 | -36.5 | 48.2* | 47.1* | 56.5*
N#CC1=C(N)OC2=C(CC/C2=C\c2ccc(F)cc2)C1c1ccc(F)cc1 (stereo not drawn) | . | -21.5 | 2.3 | -13.1 | 103.1* | 94.5* | 102.2*
O=C1/C(=C\c2ccc(O)c(O)c2)N=C2CCCCCN12 | 2.0 | -17.3 | 1.2 | -14.1 | 26.6* | 44.8* | 46.9*
CC1=[N+](C)N(c2ccccc2)C(=O)C1N=Cc1c(Cl)cccc1Cl (stereo not drawn) | 4.3 | 2.0 | -6.1 | -5.2 | 132.7* | 6.7 | 11.5
COc1ccc([C@H]2CC(=O)C=C(c3ccc(OC)c(F)c3)C2)cc1 | -2.5 | . | . | . | . | . | .
NC(=O)c1c(NC(=O)c2ccc(S(=O)(=O)N3CCOCC3)cc2)sc2c1CCCCC2 | -6.4 | -5.7 | 2.9 | -8.0 | -1.6 | . | .
CN(C)/N=C/C=C1\CCC/C(=C/c2cccs2)C1=O | -0.9 | -10.8 | 6.3 | -2.0 | 49.2* | 55.8* | 66.5*
COc1cc2cc3c(N)c(C(=O)Nc4sc(C)c(C)c4C#N)sc3nc2cc1OC | -8.2 | -21.8 | 4.3 | -9.8 | 36.2* | 38.8* | 49.4*
CN(C)/N=C/C=C1\CC/C(=C\c2ccc(Br)cc2)C1=O | -4.4 | -11.9 | 3.3 | -4.3 | 77.3* | 55.4* | 65.7*
CCCCN1C(=O)c2ccc(C(=O)NC3(C)CCS(=O)(=O)C3)cc2C1=O (stereo not drawn) | -0.1 | 5.1 | 0.1 | 0.4 | . | . | .
CCN(CC)c1ccc2cc(C(=O)NCc3ccc(F)cc3)c(=N)oc2c1 | -6.1 | 4.8 | 1.8 | 0.1 | 77.6* | 109.3* | 108.7*
COC(=O)C(=O)C/C(=N/Nc1ncnc2ccccc12)c1ccc(Cl)cc1 | -0.5 | -10.3 | 2.0 | -1.8 | 58.5* | 12.6 | 18.3
Cc1ccc(S(=O)(=O)NCCC(=O)NCC(c2ccco2)N2CCCCC2)cc1C (stereo not drawn) | 7.5 | 5.5 | -5.9 | 7.0 | 1.9 | . | .
C=CC(C)N1C(=O)S/C(=C\c2ccc(N3CCOCC3)cc2C)C1=O (stereo not drawn) | -4.7 | -14.2 | 8.7 | -5.1 | 32.3* | 57.0* | 63.5*
COCC(C)n1c(SCC(=O)NC(=O)NCc2ccccc2)nc2ccccc2c1=O (stereo not drawn) | -3.4 | 1.7 | 5.0 | 0.9 | . | . | .
COC(=O)C1=C(C)N(c2ccc(C)cc2)/C(=C/c2cccs2)C1=O | 0.7 | -4.6 | -4.7 | 1.1 | 1.3 | . | .
CC(=O)NNc1cc(C)nc(N)n1 | . | 11.5 | 1.7 | 9.1 | -0.3 | . | .
SMILES | IDE cell activ | procasp7 counter | IDE cell inh | procasp3 activ | TPT1 inh | caTPT1 confirm | RNase T1 counter
COc1cccc(OCCSc2nc(N)cc(N)n2)c1 | 9.0 | 1.0 | 0.7 | 7.0 | 3.1 | . | .
O=C(NC1CCCCC1)c1cc(N2C(=O)CCC2=O)ccc1Cl | 2.5 | -3.5 | 0.8 | -4.3 | -0.6 | . | .
CC(=O)c1cccc(NC(=O)CNC(=O)c2sc3ccccc3c2Cl)c1 | 6.8 | 1.6 | 4.0 | 6.3 | 29.0* | 44.6* | 57.3*
N=c1oc2ccc3ccccc3c2cc1-c1nc(-c2ccccc2)cs1 | 0.7 | -21.1 | 1.5 | -16.4 | 7.7 | . | .
O=C(O)CCCCCNC(=O)Cn1nnc2ccccc2c1=O | 7.9 | 0.1 | 2.5 | 1.0 | 2.4 | . | .
COc1ccc(N/C=C2\CCc3ccccc3C2=O)cc1 | -5.4 | -37.2 | 8.7 | -22.8 | 50.7* | 59.4* | 70.5*
C/C(CCC(C)C)=N\Nc1cc(C)c2ccccc2n1 | -2.9 | 9.8 | 1.6 | 9.1 | 4.8 | . | .
Cc1ccccc1C(=O)/C=C1/SCC(=O)N1C | -3.9 | 2.1 | -0.6 | 7.2 | 26.8* | 23.5 | 27.5*
O=C(CN1C(=O)CCC1=O)c1ccc(-c2ccccc2)cc1 | -5.8 | 3.9 | 5.4 | 3.4 | -3.7 | . | .
C#CCOCCOCCOCCNc1nc(N2CCN(C(=O)CCCCCCCCCCNC(=O)[C@H](CCCCN)n3cc(CCO)nn3)CC2)nc(N2CCN(C(=O)CCCCCCCCCCNC(=O)[C@@H]([C@H](C)O)n3cc(C)nn3)CC2)n1 | 12.4 | 5.4 | 5.9 | 1.9 | -2.3 | . | .
O=C1/C(=C/Nc2ccc3c(c2)OCO3)CCc2ccccc21 | -1.7 | -45.5 | 7.1 | -29.8 | 83.1* | 56.6* | 73.7*
COc1ccc2oc(=O)c(/C(C)=N/Nc3ccccc3)cc2c1 | 4.6 | -7.6 | 2.6 | -5.3 | -1.8 | . | .
COc1ccc(CNC(=O)CS(=O)Cc2nc(-c3ccccc3C)oc2C)cc1 (stereo not drawn) | 4.0 | 1.3 | -2.1 | -3.3 | -4.1 | . | .
Oc1c(C=Nc2ccccc2)sc(=S)n1Cc1ccccc1 | -3.2 | -20.7 | 3.3 | -20.7 | 42.8* | 43.3* | 59.4*
O=S(=O)(c1ccccc1)C1CC1(c1ccccc1)c1ccccc1 (stereo not drawn) | 3.1 | . | . | . | . | . | .
CCN(C(=O)CSc1nc(N)cc(=O)[nH]1)c1c(N)n(Cc2ccccc2)c(=O)[nH]c1=O | -0.9 | -1.3 | 0.4 | -1.5 | 1.3 | . | .
Cc1ccc(S(=O)(=O)Nc2csc(C)c2C(=O)O)cc1 | . | 1.7 | -2.4 | -8.9 | 5.1 | . | .
CCc1ccc(/C=C2\Oc3c(ccc(O)c3CN3CCN(C)CC3)C2=O)cc1 | -10.3 | -15.3 | 0.5 | -17.9 | 26.0* | 27.5* | 37.6*
N=C1/C(=C\c2ccc(SCc3ccccc3)o2)C(=O)N=C2SC(CC(=O)N3CCOCC3)=NN12 | -5.3 | -15.8 | 6.2 | -1.9 | 26.6* | 27.6* | 39.4*
Cc1cc([N+](=O)[O-])ccc1-c1ccc(/C=N/NC(=O)Cc2ccccc2)o1 | -0.3 | -0.2 | 1.7 | 1.7 | 24.2* | 24.4* | 37.0*

Screening results deposited in PubChem BioAssay by The Scripps Research Institute Molecular Screening Center.
